Screening results deposited in PubChem by several laboratories.
Shown are actives, neighbours in structure and some others; about 1.9% of the full set was active somewhere.
PP5 inh – PP5 phosphatase inhibitors, primary screen, biochemical, fluorescence; Serine/threonine-protein phosphatase 5 (Homo sapiens), P53041; purified PP5c, OMFP substrate fluorescence; inhibition, % at 6.7 µM; actives 0.18% (n = 320,000);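 active = inhibition above the campaign's mean inhibition across all tested compounds plus 3 SD, cut at about 9.5% in these data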;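 also: 0% = DMSO only and 100% = 100 µM cantharidin control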
Target sequence (P53041 whole entry, looked up): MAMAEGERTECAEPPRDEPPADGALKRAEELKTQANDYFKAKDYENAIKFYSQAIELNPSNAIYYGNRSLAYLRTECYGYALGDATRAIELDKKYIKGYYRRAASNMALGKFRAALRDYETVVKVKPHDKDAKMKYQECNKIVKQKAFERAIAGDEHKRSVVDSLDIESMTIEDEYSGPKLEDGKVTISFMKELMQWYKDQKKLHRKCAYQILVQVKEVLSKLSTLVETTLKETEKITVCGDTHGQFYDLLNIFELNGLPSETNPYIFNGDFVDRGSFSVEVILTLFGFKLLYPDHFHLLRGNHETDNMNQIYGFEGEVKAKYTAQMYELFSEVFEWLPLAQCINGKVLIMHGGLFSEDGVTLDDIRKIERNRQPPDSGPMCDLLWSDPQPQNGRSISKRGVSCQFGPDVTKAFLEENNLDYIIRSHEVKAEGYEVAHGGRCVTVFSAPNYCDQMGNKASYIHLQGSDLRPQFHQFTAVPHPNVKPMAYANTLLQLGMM
PP1 counter – PP1-alpha phosphatase inhibitors, primary screen, counter-screen for PP5 inhibitor project, biochemical, fluorescence, OMFP substrate, single point. purified PP1alpha. AID 2235, 2010. actives 0.9% (n = 320,000). Serine/threonine-protein phosphatase PP1-alpha catalytic subunit (Homo sapiens), P62136. inhibition, % at 6.7 µM;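 active = inhibition above the mean inhibition of all tested compounds plus 3 SD, computed separately for each screening campaign, cut at about 15% in these data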
HIF activator – HIF pathway transcriptional activators, primary screen, cell-based, U2OS HRE-luciferase, luminescence; U2OS HRE-luciferase reporter; normalized: DMSO 0%, desferrioxamine 100%; activation, % at 7.5 µM (by protocol); actives 0.32% (n = 300,000);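 active = mean activation of at least 10% of the iron chelator positive control signal, with at least half of replicates also reaching 10%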
DNA FID counter-1 – compounds displacing fluorescent DNA intercalator, primary screen, artefact control for HCV NS3 helicase inhibitor project, biochemical, FID fluorescence. AID 1845, 2009. inhibition, % at 7.9 µM. actives 0.17% (n = 290,000). DNA fluorescent intercalator displacement;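 also: 0% = vehicle and 100% = reference compound; higher means more ethidium bromide displaced from hairpin DNA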
HCV NS3 hel inh – inhibitors of HCV NS3 helicase, primary screen, biochemical, Cy5 molecular beacon fluorescence; inhibition, % at 10.9 µM; NS3 helicase DNA unwinding; Hepatitis C virus NS3 helicase; actives 0.56% (n = 290,000);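 active = inhibition above the mean of all tested compounds plus 3 SD, set per campaign, cut at about 35% in these data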;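 also: 0% = DMSO wells and 100% = thioflavine S control wells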
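System: NS3 helicase fragment of HCV / Schedule: 1 h at 25 °C / Control set: DMSO alone as 0% and 110 µM thioflavine S as 100% / Reagent: Cy5/quencher beacon DNA duplex and ATP to start / Technique: Cy5 fluorescence / Replication: singlicate / Evaluation: % inhibition of end-to-start signal ratio versus controls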
NS3 hel confirm – HCV NS3 helicase inhibitors, retest, confirmation, biochemical, Cy5 molecular beacon fluorescence, triplicate | shares compounds with HCV NS3 hel inh | NS3 helicase DNA unwinding | inhibition, % at 10.9 µM | actives 31% (n = 1,600) | AID 1943, 2009;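 active = inhibition above the mean of all tested compounds plus 3 SD, cutoff set per campaign, cut at about 36% in these data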
DNA FID counter-2 – compounds displacing fluorescent DNA intercalator, artefact control for HCV NS3 helicase inhibitor project, biochemical, FID fluorescence, triplicate; DNA fluorescent intercalator displacement; shares compounds with HCV NS3 hel inh; actives 4% (n = 1,600); inhibition, % at 7.9 µM;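 also: 0% = vehicle and 100% = reference compound; higher means more displacement of ethidium bromide from the DNA hairpin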
FID counter DR – compounds displacing fluorescent intercalator from DNA, dose response, counter-screen for HCV NS3 helicase inhibitor project, biochemical, fluorescence; shares compounds with HCV NS3 hel inh; fluorescent intercalator displacement from DNA; IC50, µM; 120 tested, under 10 active; AID 2172, 2009; call rule not given here
The depositor's hits bear a star; i = inactive; nt = not tested or not shown. Rule as the data show it, unless noted: active = inhibition above about 37%; inactive = the rest.

SMILES	PP5 inh	PP1 counter	HIF activator	DNA FID counter-1	HCV NS3 hel inh	NS3 hel confirm	DNA FID counter-2	others
CC(=O)C1CCCN(C(=O)c2ccc3oc(CCc4ccccc4)nc3c2)C1 (stereo not given)	3.1	0.1	1.3	-44.2	-3.2	nt	nt
Nc1cccc2nsnc12	0.9	-2.2	0.0	-1.6	3.8	nt	nt
Cc1cccc(C(C(=O)NC2CCCCC2)N(C(=O)c2csnn2)C2CC2)c1 (stereo not given)	1.7	2.0	-0.2	-33.1	23.6	nt	nt
O=C(CNC(=O)c1ccccc1Br)N/N=C/c1ccccc1O	-0.3	-0.5	3.0	-3.8	-4.3	nt	nt
O=C(O)/C(=C\c1cccc([N+](=O)[O-])c1)c1ccc(S(=O)(=O)N2CCCCC2)s1	2.2	1.7	-0.4	-15.7	44.1*	54.0*	-13.6
COc1ccc(-c2nnn(CC(=O)N(Cc3ccco3)C(C(=O)NCC3CCCO3)c3ccco3)n2)cc1 (stereo not given)	0.3	0.4	0.0	-37.1	45.3*	-9.0	-32.3
Cc1cc(S(=O)(=O)N2CCC3(CC2)OCCN3S(=O)(=O)c2cccs2)ccc1F	2.8	-2.0	2.2	nt	nt	nt	nt
COc1ccc(CCN2C(=S)N(C)C(=O)C2CC(=O)Nc2ccc(F)cc2)cc1 (stereo not given)	3.8	6.0	-0.2	-8.1	-8.4	nt	nt
O=C1N/C(=C/c2cccs2)C(=O)N1Cc1ccc(Br)cc1	-0.2	0.2	328.4*	4.2	3.3	nt	nt
Cc1c(C(=O)NCc2ccc3c(c2)cc(C)n3C)cccc1[N+](=O)[O-]	4.6	2.9	-0.3	-8.6	-20.3	nt	nt
CC(C)N(C(=O)Cn1cc(S(=O)(=O)CC(=O)NCc2ccc(F)cc2)c2ccccc21)C(C)C	2.2	3.6	0.5	-57.1	2.0	nt	nt
O=C1OC(c2cccs2)=N/C1=C\c1ccc(-c2ccccc2Cl)o1	nt	nt	-0.2	-24.6	70.9*	47.8*	1.2
CCCCC(=O)NC(c1ccco1)c1cc(Cl)c2cccnc2c1O (stereo not given)	-4.5	13.3	-0.3	-24.8	3.1	nt	nt
CCCCN(CCCC)c1ccc(C(=O)c2ccccc2C(=O)O)c(O)c1	2.7	16.9*	-0.2	-26.3	60.2*	75.6*	-13.7
Cc1cc(/C=C2\SC(=S)NC2=O)c(C)n1C1CC1	-0.4	2.0	0.6	-10.1	76.2*	36.4*	28.0
Cc1ccc(CNC(=O)CS(=O)(=O)Cc2nc(-c3ccc(C)cc3)oc2C)cc1	-2.6	-5.1	-0.7	-22.9	40.7*	-6.4	-17.0
O=C1ON=C(c2ccccc2)/C1=C/c1ccc(O)c(O)c1	2.4	4.7	-0.8	-6.3	46.4*	16.5	4.3
CN(C)S(=O)(=O)c1cccc(NC(=S)N/N=C/c2ccc(O)c(O)c2O)c1	nt	nt	2.6	-18.1	40.6*	10.9	50.0*
O=C(O)c1ccccc1/C=N/NC(=O)c1cc(-c2ccco2)nc2ccccc12	-1.1	8.2	-0.4	-19.6	42.0*	68.4*	-21.0	FID counter DR=>79.4
CCCCc1c(C(=O)O)cc(OC)cc1C(=O)O	2.1	-6.0	0.0	3.8	-7.1	nt	nt
O=C(CN1CCOc2ccccc21)NC1CCCCCCC1	-0.5	1.1	0.0	-22.0	61.6*	-15.8	-26.7
O=C1CS/C(=N\N=C\c2ccco2)N1c1ccccc1	-0.8	-1.2	0.6	-15.4	41.3*	15.3	20.3
C=CCN(CC=C)C(=O)CN1C(=O)NC(c2ccccc2)(c2ccccc2)C1=O	-0.4	-1.4	0.1	-33.4	3.8	nt	nt
Oc1c(/C=C/C=C/C=Nc2ccccc2)sc(=S)n1Cc1ccccc1	0.5	6.3	0.6	-10.6	44.4*	64.6*	32.9	FID counter DR=i
Cc1ccc(-c2c(C#N)c(N)nc3c2CCCCC3)cc1	-0.3	-0.5	-0.3	-0.2	1.4	nt	nt
SMILES	PP5 inh	PP1 counter	HIF activator	DNA FID counter-1	HCV NS3 hel inh	NS3 hel confirm	DNA FID counter-2	others
O=C(NCc1ccco1)C(=O)NCC1OCCN1S(=O)(=O)c1cc(F)ccc1F (stereo not given)	-0.8	1.1	0.0	-8.9	48.8*	-7.4	11.1
CCOC(=O)C1=C(O)/C(=C\c2ccc(CNC(=O)C(=O)Nc3ccccc3)o2)N=C1C	2.4	8.6	0.0	-10.8	39.6*	31.0	-8.1
COc1ccc(OCC(=O)N/N=C/C(C)=C/c2ccco2)c(Br)c1	-4.8	17.4*	0.7	-32.5	44.7*	5.2	-6.2
O=C1CC(=O)N(c2ccccc2)N1c1ccccc1	-0.9	4.1	0.1	-33.3	38.4*	16.3	-7.2
CCSc1nc(-c2ccccc2)c(C#N)c(=O)[nH]1	0.6	9.1	-0.4	-7.6	14.6	nt	nt
CC1CN(C(c2cccs2)c2sc3ncnn3c2O)CC(C)O1 (stereo not given)	1.2	-2.3	0.0	-7.4	4.9	nt	nt
COc1ccccc1NC(=O)Cc1nnc(SCC(=O)NC2CCCC2)n1C	-0.9	-5.0	-0.8	-9.5	0.5	nt	nt
Cc1ccc(-n2sc3ccccc3c2=O)cc1S(=O)(=O)N1CCCCC1	0.4	0.7	nt	-27.7	46.8*	21.5	-29.3
O=C(Cc1ccccc1)N/N=C/c1cc(Br)cc(Cl)c1O	3.7	8.8	1.8	-5.7	-5.4	nt	nt
Cc1ccccc1N=Nc1c(O)n(C)c2ccccc12	0.4	-3.2	1.0	0.0	5.4	nt	nt
NNc1nc2sc3c(c2c(=O)n1Cc1ccccc1)CCC3	3.1	2.6	0.4	-10.7	43.6*	10.1	-16.3
C=CCSC1=N/C(=C\C=C\c2ccco2)C(=O)S1	3.6	9.0	0.0	-11.3	41.7*	50.4*	19.4	FID counter DR=>79.4
CS(=O)(=O)Nc1cccc(C2=NN(C(=O)c3ccco3)C(c3cccs3)C2)c1 (stereo not given)	2.4	1.3	0.7	-34.7	-9.5	nt	nt
CC(=O)c1ccc(N2CCN(C(=O)c3cc(-c4ccncc4)nc4ccc(Cl)cc34)CC2)cc1	0.9	-2.5	-0.1	-13.8	-3.4	nt	nt
C(=C\c1ccco1)/C1=NN(c2ccccc2)C(c2ccco2)C1 (stereo not given)	-0.3	2.2	2.7	-17.0	46.4*	58.1*	8.1
CCCCCOC(=O)c1[nH]c2c(c1C)C(=O)CC(c1ccco1)C2 (stereo not given)	-0.4	-7.5	2.4	-36.7	41.3*	17.4	0.5
COC(=O)c1ccccc1Oc1cc(C(F)(F)F)nc(-c2ccccn2)n1	3.0	2.8	-0.5	nt	nt	nt	nt
O=C(O)CN1C(=O)/C(=C\C(Br)=C\c2ccccc2)SC1=S	1.3	2.2	-2.7	-5.7	38.0*	71.9*	22.0
CC(C)(C)OC(=O)CNC(=O)c1nc[nH]c1C(=O)N1CCc2ccccc2C1	0.9	2.3	-0.9	-38.5	0.6	nt	nt
